From ChEMBL document CHEMBL1126694, “Antitumor agents. 141. Synthesis and biological evaluation of novel thiocolchicine analogs: N-acyl-, N-aroyl-, and N-(substituted benzyl)deacetylthiocolchicines as potent cytotoxic and antimitotic compounds” (J Med Chem, 1993)

Assays:
Format in all cases: functional
SNB-19 = experiment: In vitro cytotoxicity against SNB-19 cell line.; conditions: Homo sapiens
Method in brief: (§1)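 Tested by the NCI in its tumor cell panel. GI50 (M) is reported as the concentration that caused 50% inhibition of tumor cell growth.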

HCT-15 = experiment: In vitro cytotoxicity against HCT-15 cell line.; conditions: Homo sapiens; method in brief: as §1
A549 = experiment: In vitro cytotoxicity against A549/ATCC cell line.; conditions: Homo sapiens; method in brief: as §1
OVCAR = experiment: In vitro cytotoxicity against OVCAR cell line.; conditions: Homo sapiens; method in brief: as §1
SR = experiment: In vitro cytotoxicity against SR cell line.; conditions: Homo sapiens; method in brief: as §1
DMS-114 = experiment: In vitro cytotoxicity against DMS114 cell line.; conditions: Homo sapiens; method in brief: as §1
[1] = In vitro cytotoxicity against RXF cell line.; conditions: Homo sapiens; method in brief: as §1
Tubulin = experiment: In vitro inhibition of tubulin polymerization.
SK-MEL-5 = experiment: In vitro cytotoxicity against SK-MEL-5 cell line.; conditions: Homo sapiens; method in brief: as §1

With `COc1cc2c(c(OC)c1OC)-c1ccc(SC)c(=O)cc1[C@@H](NCc1ccc([N+](=O)[O-])cc1)CC2` the GI50 (SNB-19) was < 0.01 µM, the GI50 (HCT-15) was < 0.01 µM and the GI50 (A549) was < 0.01 µM. For the same compound, the GI50 (OVCAR) was < 0.01 µM, the GI50 (SR) was < 0.01 µM and the GI50 (DMS-114) was < 0.01 µM. For the same compound, the GI50 [1] was < 0.01 µM, the IC50 (Tubulin) was 2.8 µM and the GI50 (SK-MEL-5) was < 0.01 µM.

Compound `COc1cc2c(c(OC)c1OC)-c1ccc(SC)c(=O)cc1[C@@H](NC(=O)c1cccc([N+](=O)[O-])c1)CC2` has a GI50 (SNB-19) of 0.0269 µM, a GI50 (HCT-15) of 0.0269 µM and a GI50 (A549) of 0.0331 µM. For the same compound, the GI50 (OVCAR) was 0.0191 µM, the GI50 (SR) was 0.00851 µM and the GI50 (DMS-114) was 0.0166 µM. It also gave a GI50 [1] of 0.0166 µM, an IC50 (Tubulin) of 3.4 µM and a GI50 (SK-MEL-5) of 0.0182 µM.

In the case of `COc1ccc(CN[C@H]2CCc3cc(OC)c(OC)c(OC)c3-c3ccc(SC)c(=O)cc32)c(OC)c1OC`, the GI50 (HCT-15) is reported as < 0.01 µM, the GI50 (OVCAR) is reported as < 0.01 µM and the GI50 (SR) is reported as < 0.01 µM. The GI50 (DMS-114) was < 0.01 µM, the IC50 (Tubulin) was 2.5 µM and the GI50 (SK-MEL-5) was < 0.01 µM.

In the case of `COc1cc(C(=O)N[C@H]2CCc3cc(OC)c(OC)c(OC)c3-c3ccc(SC)c(=O)cc32)cc(OC)c1OC`, the GI50 (A549) is reported as 0.017 µM, the GI50 (OVCAR) is reported as < 0.01 µM and the GI50 (SR) is reported as < 0.01 µM. For the same compound, the GI50 (DMS-114) was < 0.01 µM, the GI50 [1] was 0.0339 µM and the GI50 (SK-MEL-5) was < 0.01 µM.

`CCOC(=O)c1c(OC)cc(C(=O)N[C@H]2CCc3cc(OC)c(OC)c(OC)c3-c3ccc(SC)c(=O)cc32)cc1OC` showed a GI50 (SNB-19) of 0.324 µM, a GI50 (HCT-15) of 0.447 µM and a GI50 (A549) of 0.427 µM. The GI50 (OVCAR) was 0.0324 µM, the GI50 (DMS-114) was 0.0263 µM and the GI50 [1] was 0.234 µM. The GI50 (SK-MEL-5) was 0.0457 µM.

For `COc1cc(CN[C@H]2CCc3cc(OC)c(OC)c(OC)c3-c3ccc(SC)c(=O)cc32)cc(OC)c1`, the GI50 (SNB-19) was 0.0676 µM, the GI50 (HCT-15) was < 0.01 µM and the GI50 (A549) was 0.0372 µM. For the same compound, the GI50 (SR) was < 0.01 µM, the GI50 (DMS-114) was 0.0166 µM and the GI50 [1] was < 0.01 µM. For the same compound, the IC50 (Tubulin) was 3.4 µM.

For `COc1cc2c(c(OC)c1OC)-c1ccc(SC)c(=O)cc1[C@@H](NC(=O)c1ccc(C#N)cc1)CC2`, the GI50 (SNB-19) was < 0.01 µM, the GI50 (HCT-15) was < 0.01 µM and the GI50 (A549) was < 0.01 µM. The GI50 (OVCAR) was < 0.01 µM, the GI50 (SR) was < 0.01 µM and the GI50 (DMS-114) was < 0.01 µM. The GI50 (SK-MEL-5) was < 0.01 µM.

For `COc1cc2c(c(OC)c1OC)-c1ccc(SC)c(=O)cc1[C@@H](NC(=O)c1ccc(Cl)cc1)CC2`, the GI50 (SNB-19) was < 0.01 µM, the GI50 (HCT-15) was < 0.01 µM and the GI50 (A549) was < 0.01 µM. For the same compound, the GI50 (OVCAR) was < 0.01 µM, the GI50 (SR) was < 0.01 µM and the GI50 (DMS-114) was < 0.01 µM. The GI50 [1] was < 0.01 µM and the GI50 (SK-MEL-5) was < 0.01 µM.

With `COc1cc2c(c(OC)c1OC)-c1ccc(SC)c(=O)cc1[C@@H](NC(=O)c1ccc(OC(C)=O)cc1)CC2` the GI50 (SNB-19) was 0.0214 µM, the GI50 (HCT-15) was < 0.1 µM and the GI50 (A549) was < 0.1 µM. The GI50 (OVCAR) was 0.0151 µM, the GI50 (SR) was 0.00776 µM and the GI50 (DMS-114) was 0.0144 µM. The GI50 [1] was 0.0275 µM and the GI50 (SK-MEL-5) was 0.0195 µM.

With `COc1cc2c(c(OC)c1OC)-c1ccc(SC)c(=O)cc1[C@@H](NCc1cccc(C#N)c1)CC2` the GI50 (SNB-19) was < 0.00759 µM, the GI50 (HCT-15) was < 0.00759 µM and the GI50 (A549) was < 0.00759 µM. The GI50 (OVCAR) was < 0.00759 µM, the GI50 (SR) was < 0.00759 µM and the GI50 (DMS-114) was < 0.00759 µM. The GI50 [1] was < 0.00759 µM, the IC50 (Tubulin) was 2.5 µM and the GI50 (SK-MEL-5) was < 0.00759 µM.

For `COc1cc2c(c(OC)c1OC)-c1ccc(SC)c(=O)cc1[C@@H](NCc1ccccc1[N+](=O)[O-])CC2`, the GI50 (SNB-19) was < 0.01 µM, the GI50 (HCT-15) was < 0.01 µM and the GI50 (A549) was < 0.01 µM. The GI50 (OVCAR) was < 0.01 µM, the GI50 (DMS-114) was < 0.01 µM and the GI50 [1] was < 0.01 µM. For the same compound, the IC50 (Tubulin) was 3.2 µM and the GI50 (SK-MEL-5) was < 0.01 µM.

For `CCCCCC(=O)N[C@H]1CCc2cc(OC)c(OC)c(OC)c2-c2ccc(SC)c(=O)cc21`, the GI50 (SNB-19) was < 0.01 µM, the GI50 (HCT-15) was < 0.01 µM and the GI50 (A549) was < 0.01 µM. For the same compound, the GI50 (OVCAR) was < 0.01 µM, the GI50 (SR) was < 0.01 µM and the GI50 (DMS-114) was < 0.01 µM. For the same compound, the GI50 [1] was < 0.01 µM and the GI50 (SK-MEL-5) was < 0.01 µM.

In the case of `COc1cc2c(c(OC)c1OC)-c1ccc(SC)c(=O)cc1[C@@H](NC(=O)c1ccc([N+](=O)[O-])cc1)CC2`, the GI50 (SNB-19) is reported as < 0.01 µM, the GI50 (HCT-15) is reported as < 0.01 µM and the GI50 (A549) is reported as < 0.01 µM. The GI50 (OVCAR) was < 0.01 µM, the GI50 (SR) was < 0.01 µM and the GI50 (DMS-114) was < 0.01 µM. The GI50 [1] was < 0.01 µM and the GI50 (SK-MEL-5) was < 0.01 µM.

In the case of `COc1cc2c(c(OC)c1OC)-c1ccc(SC)c(=O)cc1[C@@H](NC(=O)c1ccc(F)cc1)CC2`, the GI50 (SNB-19) is reported as 0.0288 µM, the GI50 (HCT-15) is reported as 0.0427 µM and the GI50 (A549) is reported as 0.049 µM. For the same compound, the GI50 (OVCAR) was 0.0182 µM, the GI50 (SR) was 0.0166 µM and the GI50 (DMS-114) was 0.0269 µM. The GI50 (SK-MEL-5) was 0.0302 µM.

For `COc1cc2c(c(OC)c1OC)-c1ccc(SC)c(=O)cc1[C@@H](NCc1ccc(F)cc1)CC2`, the GI50 (SNB-19) was < 0.00759 µM, the GI50 (HCT-15) was < 0.00759 µM and the GI50 (A549) was < 0.00759 µM. For the same compound, the GI50 (OVCAR) was < 0.00759 µM, the GI50 (SR) was < 0.00759 µM and the GI50 [1] was < 0.00759 µM. The IC50 (Tubulin) was 2.3 µM and the GI50 (SK-MEL-5) was < 0.00759 µM.

For `COc1cc2c(c(OC)c1OC)-c1ccc(SC)c(=O)cc1[C@@H](NCc1ccc(C#N)cc1)CC2`, the GI50 (SNB-19) was < 0.01 µM, the GI50 (HCT-15) was < 0.01 µM and the GI50 (A549) was < 0.01 µM. The GI50 (OVCAR) was < 0.01 µM, the GI50 (SR) was < 0.01 µM and the GI50 (DMS-114) was < 0.01 µM. The GI50 [1] was < 0.01 µM, the IC50 (Tubulin) was 2.3 µM and the GI50 (SK-MEL-5) was < 0.01 µM.

For `COc1cc2c(c(OC)c1OC)-c1ccc(SC)c(=O)cc1[C@@H](NCc1cccc([N+](=O)[O-])c1)CC2`, the GI50 (SNB-19) was < 0.01 µM, the GI50 (HCT-15) was < 0.01 µM and the GI50 (A549) was < 0.01 µM. The GI50 (OVCAR) was < 0.01 µM, the GI50 (SR) was > 100 µM and the GI50 (DMS-114) was < 0.01 µM. For the same compound, the GI50 [1] was < 0.01 µM, the IC50 (Tubulin) was 2.8 µM and the GI50 (SK-MEL-5) was < 0.01 µM.

With `COc1cc2c(c(OC)c1OC)-c1ccc(OC)c(=O)cc1[C@@H](NC(C)=O)CC2` [COLCHICINE] the GI50 (HCT-15) was < 0.0631 µM, the GI50 (A549) was < 0.0631 µM and the GI50 (OVCAR) was < 0.0631 µM. For the same compound, the GI50 (SK-MEL-5) was < 0.0631 µM.
